The values that follow come from ChEMBL document CHEMBL4602615, “Upregulation of p53 through induction of MDM2 degradation: Amino acid prodrugs of anthraquinone analogs” (Bioorg Med Chem Lett, 2020).

The subject of data set [1] is HeLa. In words: Cytotoxicity against human HeLa cells assessed as reduction in cell viability by WST8 assay. It counts as functional, cell-based. A digest of the protocol: (§1)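 WST-8 viability read-out in HeLa cells and in an in-house established wild-type p53 leukemia line (EU-1). IC50 derived from the concentration–response data.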
On the technique in general: Tetrazolium assays rely on reduction of a dye to a coloured formazan, in cell work by metabolically active cells.

Data set [2] can be described thus: Prodrug conversion assessed as porcine pancreas Kallikrein-mediated compound hydrolysis by measuring half life by HPLC analysis. It counts as ADME, Sus scrofa. The conditions noted are these: pig. Summed up: (§2)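 Amino-acid ester prodrugs incubated with the hydrolytic enzyme in PBS, pH 7.4, at 37 °C. Release of parent anthraquinone monitored by HPLC, and half-life derived.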

Data set [3] is described as follows: Cytotoxicity against human EU1 cells assessed as reduction in cell viability by WST8 assay. The class given is functional, cell-based. The following applies: EU-1. Summed up:
as §1

Data set [4] is described as follows: Aqueous solubility of compound in PBS buffer at pH 7.4 by HPLC analysis. It counts as physicochemical.
Data set [5] is described as follows: Prodrug conversion assessed as porcine liver Esterase-mediated compound hydrolysis by measuring half life by HPLC analysis. It counts as ADME, Sus scrofa. The following applies: pig, isolated protein. Summed up: as §2
Data set [6] in a line: Prodrug conversion in PBS buffer assessed as half life at pH 7.4 and 37 degC by HPLC analysis. It counts as physicochemical.
In data set [7] the target is E3 ubiquitin-protein ligase Mdm2 (Homo sapiens) (UniProt Q00987). The data set can be described thus: Induction of MDM2 degradation in human EU1 cells assessed as downregulation of MDM2 protein expression at 0.8 uM incubated for 15 hrs by Western blot analysis. It counts as cell-based. Summed up:
(§3)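 EU-1 is an in-house established leukemia line carrying wild-type p53. Cells were exposed across a series of concentrations and incubation times, then lysed. MDM2 and p53 protein levels were read by Western blot.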
On the technique in general: A western blot detects proteins with antibodies after separation by electrophoresis.

For data set [8] the target is unchanged. The data set can be described thus: Induction of MDM2 degradation in human EU1 cells assessed as downregulation of MDM2 protein expression incubated for 15 hrs by Western blot analysis. The class given is cell-based. Summed up:
as §3

Data set [9] has the same target. The data set can be described thus: Induction of MDM2 degradation in human EU1 cells assessed as downregulation of MDM2 protein expression at 1 uM incubated for 4 to 16 hrs by Western blot analysis. The class given is cell-based. A digest of the protocol: as §3
Data set [10] shares this target. The data set can be described thus: Induction of MDM2 degradation in human EU1 cells assessed as upregulation of p53 protein expression incubated for 15 hrs by Western blot analysis. It counts as cell-based. A digest of the protocol:
as §3

Data set [11] shares this target. In words: Induction of MDM2 degradation in human EU1 cells assessed as upregulation of p53 protein expression at 0.8 uM incubated for 15 hrs by Western blot analysis. It counts as cell-based. Summed up:
as §3

For data set [12] the target is unchanged. The data set can be described thus: Induction of MDM2 degradation in human EU1 cells assessed as downregulation of MDM2 protein expression at 1 uM by Western blot analysis. The class given is cell-based. The following applies: TDE = time-dependent effect. Summed up: as §3
The target is the same in data set [13]. The data set can be described thus: Induction of MDM2 degradation in human EU1 cells assessed as upregulation of p53 protein expression at 1 uM by Western blot analysis. The class given is cell-based. The conditions noted are these: TDE = time-dependent effect. A digest of the protocol:
as §3

The target is the same in data set [14]. The data set can be described thus: Induction of MDM2 degradation in human EU1 cells assessed as upregulation of p53 protein expression at 1 uM incubated for 4 to 8 hrs by Western blot analysis. It counts as cell-based. Summed up:
as §3

The nature of data set [15]: Prodrug conversion in cell culture media assessed as half life. The class given is physicochemical.
The nature of data set [16]: Prodrug conversion in none-denaturated human EU1 cell lysates assessed as N-[4,5-bis(2-hydroxyethoxy)-9,10-dioxo-2-anthryl]-2-chloro-acetamide release measured within 15 mins by HPLC analysis. The following applies: 0.25 h. The class given is ADME, subcellular, Lysate. Summed up:
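Prodrug incubated with non-denatured lysate of EU-1 cells, an in-house wild-type p53 leukemia line, to assess activation by cellular components. Read-out was cleavage of the amino acid ester bond releasing the parent anthraquinone, followed over time.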

Where [17] appears, read: PBS buffer, read-out: solubility.

The structures appear in SMILES notation. In brackets after ≈: the same amount, converted by molar mass. Activity calls are given as the source filed them. No cut-off for these calls is given here.

Sequence of E3 ubiquitin-protein ligase Mdm2 (Homo sapiens) (Q00987 whole entry, looked up): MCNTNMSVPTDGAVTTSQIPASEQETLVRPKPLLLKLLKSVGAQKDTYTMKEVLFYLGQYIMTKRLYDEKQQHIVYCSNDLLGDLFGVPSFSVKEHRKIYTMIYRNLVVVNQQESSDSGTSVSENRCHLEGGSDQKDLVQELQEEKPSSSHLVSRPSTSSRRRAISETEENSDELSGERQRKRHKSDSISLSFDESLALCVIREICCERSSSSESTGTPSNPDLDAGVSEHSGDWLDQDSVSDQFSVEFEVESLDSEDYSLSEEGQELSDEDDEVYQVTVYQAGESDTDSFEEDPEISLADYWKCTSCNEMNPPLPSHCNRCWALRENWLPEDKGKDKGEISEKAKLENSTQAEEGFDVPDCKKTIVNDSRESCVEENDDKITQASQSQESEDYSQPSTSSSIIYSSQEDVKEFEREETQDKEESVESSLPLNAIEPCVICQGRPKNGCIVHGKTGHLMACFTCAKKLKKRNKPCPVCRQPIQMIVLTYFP

The IC50 is the midpoint of a concentration-inhibition curve. In general, solubility refers to how much of the substance goes into solution per volume. For the molecule `Cl.N[C@@H](Cc1ccc(O)cc1)C(=O)OCCOc1cccc2c1C(=O)c1c(OCCOC(=O)[C@@H](N)Cc3ccc(O)cc3)cc(NC(=O)CCl)cc1C2=O`, the IC50 in [1] was determined as 5.4 µM; in [3], 1.27 µM. Also, the t1/2 in [2] was 6.5 min; in [5], 1.7 min; in [6] it was 70.6 min. For the same molecule, in [4] (setting [17]), the solubility was greater than 100 mg/mL.

Regarding `Cl.N=C(N)NCCC[C@H](N)C(=O)OCCOc1cccc2c1C(=O)c1c(OCCOC(=O)[C@@H](N)CCCNC(=N)N)cc(NC(=O)CCl)cc1C2=O`, the half-maximal inhibitory concentration (IC50) is 13 µM in data set [1] and 2.07 µM in [3]. Further, the values for the t1/2 in data set [2], in [5] and in [6] were 0.2 min, 63 min and 187.1 min, respectively. For the same molecule, the solubility in data set [4] (setting [17]) is greater than 100 mg/mL.

As for `CSCC[C@H](N)C(=O)OCCOc1cccc2c1C(=O)c1c(OCCOC(=O)[C@@H](N)CCSC)cc(NC(=O)CCl)cc1C2=O.Cl`, the figures for the IC50 in data set [1] and in data set [3] were 7.07 µM and 1.24 µM, respectively. For the same molecule, the t1/2 in [2] worked out at 12 min; in data set [5], 3.7 min; in data set [6], 44.8 min. Also, in [4] (setting [17]), the solubility is greater than 100 mg/mL.

With `C[C@H](N)C(=O)OCCOc1cccc2c1C(=O)c1c(OCCOC(=O)[C@H](C)N)cc(NC(=O)CCl)cc1C2=O.Cl`, the IC50 in [1] worked out at 8.21 µM; in data set [3] it was 1.66 µM. Also, the t1/2 in data set [2] stood at 24.7 min; in [5], 6.2 min; in [6] it was 100.9 min. Also, the solubility in data set [4] (setting [17]) is greater than 100 mg/mL.

As to `CC(C)C[C@H](N)C(=O)OCCOc1cccc2c1C(=O)c1c(OCCOC(=O)[C@@H](N)CC(C)C)cc(NC(=O)CCl)cc1C2=O.Cl`, the IC50 worked out at 2.8 µM in [1] and 1.17 µM in data set [3]. The t1/2 in [2] worked out at 39.6 min; in data set [5] it was 2.5 min; in data set [6], 127.7 min. Further, the solubility in data set [4] (setting [17]) is greater than 100 mg/mL.

For the molecule `O=C(CCl)Nc1cc(OCCO)c2c(c1)C(=O)c1cccc(OCCO)c1C2=O`, the result in data set [7], in [9], in [11] and in data set [14] was Active. The IC50 was found to be 3.76 µM in data set [1] and 0.89 µM in data set [3]. In addition, the Activity result in data set [8] was “Dose-dependent effect”; in data set [10], “Dose-dependent effect”; in data set [12] it was “Tde”; in [13], “Tde”. In addition, the solubility in data set [4] (buffer) came out at 0.06 mg/mL (≈ 143 µM).

On to `Cl.N[C@@H](CCC(=O)O)C(=O)OCCOc1cccc2c1C(=O)c1c(OCCOC(=O)[C@@H](N)CCC(=O)O)cc(NC(=O)CCl)cc1C2=O`, for which the values for the 50% inhibitory concentration (IC50) in data set [1] and in [3] were 9.11 µM and 3.21 µM, respectively. Further, the t1/2 is 110 min in data set [2], 156.1 min in data set [15], 117.9 min in data set [5] and 268.6 min in data set [6]. The solubility in [4] (setting [17]) is greater than 100 mg/mL.

In the case of `CC(C)[C@H](N)C(=O)OCCOc1cccc2c1C(=O)c1c(OCCOC(=O)[C@@H](N)C(C)C)cc(NC(=O)CCl)cc1C2=O.Cl`, the half-maximal inhibitory concentration (IC50) in data set [1] stood at 4.15 µM; in [3], 1.08 µM. Moreover, the t1/2 is reported as 126.3 min in data set [2], 25.3 min in data set [5] and 147.7 min in data set [6]. Besides, the solubility in data set [4] (setting [17]) is greater than 100 mg/mL. Also, in data set [16], the Drug metabolism entry was “Metabolite_Detected”.

With `Cl.NCCCC[C@H](N)C(=O)OCCOc1cccc2c1C(=O)c1c(OCCOC(=O)[C@@H](N)CCCCN)cc(NC(=O)CCl)cc1C2=O`, the IC50 in [1] is 10.7 µM; in data set [3], 1.28 µM. In addition, the t1/2 is recorded as 2.4 min in data set [2], 44.2 min in data set [5] and 140.8 min in data set [6]. Moreover, the solubility in data set [4] (setting [17]) was greater than 100 mg/mL.

`O=C(CCl)Nc1cc(O)c2c(c1)C(=O)c1cccc(O)c1C2=O` came in with a solubility in data set [4] (buffer) of 0.0085 mg/mL (≈ 25.6 µM).

As to `Cl.NCC(=O)OCCOc1cccc2c1C(=O)c1c(OCCOC(=O)CN)cc(NC(=O)CCl)cc1C2=O`, the IC50 in data set [1] came out at 3.66 µM; in data set [3], 1.1 µM. In addition, the t1/2 in data set [2] was 35.9 min; in [15] it was 19.3 min; in data set [5], 10.1 min; in [6], 31.5 min. Further, the solubility in data set [4] (setting [17]) is greater than 100 mg/mL.

Regarding `Cl.N[C@@H](Cc1ccccc1)C(=O)OCCOc1cccc2c1C(=O)c1c(OCCOC(=O)[C@@H](N)Cc3ccccc3)cc(NC(=O)CCl)cc1C2=O`, the IC50 in [1] was found to be 5.64 µM; in data set [3], 1.23 µM. Also, the t1/2 stood at 6.5 min in data set [2], 1 min in data set [5] and 73.7 min in [6]. The solubility in data set [4] (buffer) stood at 703 mg/mL.

For the molecule `CC[C@H](C)[C@H](N)C(=O)OCCOc1cccc2c1C(=O)c1c(OCCOC(=O)[C@@H](N)[C@@H](C)CC)cc(NC(=O)CCl)cc1C2=O.Cl`, the 50% inhibitory concentration (IC50) in [1] was determined as 5.75 µM; in [3], 1.14 µM. The values for the t1/2 in [2], in data set [5] and in [6] were 48.4 min, 24.3 min and 154.5 min, respectively. In [4] (setting [17]), the solubility is greater than 100 mg/mL.

In the case of `Cl.NC(=O)CC[C@H](N)C(=O)OCCOc1cccc2c1C(=O)c1c(OCCOC(=O)[C@@H](N)CCC(N)=O)cc(NC(=O)CCl)cc1C2=O`, the IC50 in data set [1] was determined as 12.3 µM; in data set [3], 1.45 µM. Further, the t1/2 amounted to 66.9 min in [2], 73 min in [5] and 137.1 min in [6]. Besides, in data set [4] (setting [17]), the solubility was greater than 100 mg/mL.
